From ChEMBL document CHEMBL1153240, “Microwave assisted synthesis and in vitro cytotoxicities of substituted (Z)-2-amino-5-(1-benzyl-1H-indol-3-yl)methylene-1-methyl-1H-imidazol-4(5H)-ones against human tumor cell lines” (2010)

Tests used:
Format in all cases: functional
CCRF-CEM = assay: Cytotoxicity against human CCRF-CEM cells
Summary of the method: (§1)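 NCI 60-cell-line panel, five-dose response study. Effect is plotted against log10 drug concentration for each cell line. GI50 is the molar concentration giving a 50% reduction in net protein increase relative to control cells. LC50 is the concentration lethal to 50% of cells.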

MOLT-4 = assay: Cytotoxicity against human MOLT4 cells; summary of the method: as §1
NCI-H460 = assay: Cytotoxicity against human NCI-H460 cells; summary of the method: as §1
OVCAR-3 = assay: Cytotoxicity against human OVCAR-3 cells; summary of the method: as §1
Malme-3M = assay: Cytotoxicity against human MALME-3M cells; summary of the method: as §1
HL-60 = assay: Cytotoxicity against human HL60 cells; summary of the method: as §1
SF-539 = assay: Cytotoxicity against human SF539 cells; summary of the method: as §1
ACHN = assay: Cytotoxicity against human ACHN cells; summary of the method: as §1
OVCAR-8 = assay: Cytotoxicity against human OVCAR8 cells; summary of the method: as §1
SK-OV-3 = assay: Cytotoxicity against human SKOV3 cells; summary of the method: as §1
HOP-92 = assay: Cytotoxicity against human HOP92 cells; summary of the method: as §1
HCT-116 = assay: Cytotoxicity against human HCT116 cells; summary of the method: as §1
SF-295 = assay: Cytotoxicity against human SF295 cells; summary of the method: as §1
M14 = assay: Cytotoxicity against human M14 cells; summary of the method: as §1
K562 = assay: Cytotoxicity against human K562 cells; summary of the method: as §1
HCT-15 = assay: Cytotoxicity against human HCT15 cells; summary of the method: as §1
OVCAR-5 = assay: Cytotoxicity against human OVCAR5 cells; summary of the method: as §1
NCI/ADR-RES = assay: Cytotoxicity against human NCI/ADR-RES cells; summary of the method: as §1
SK-MEL-28 = assay: Cytotoxicity against human SK-MEL-28 cells; summary of the method: as §1
CAKI-1 = assay: Cytotoxicity against human Caki1 cells; summary of the method: as §1
IGROV-1 = assay: Cytotoxicity against human IGROV1 cells; summary of the method: as §1
SW-620 = assay: Cytotoxicity against human SW620 cells
Summary of the method: (§2)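 NCI 60 human tumor cell line panel, five-dose dose-response study. Cytotoxic effect was plotted against log10 drug concentration for each cell line. GI50 is the molar concentration giving 50% reduction in net protein increase versus control cells. LC50 is the concentration lethal to 50% of cells.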

KM12 = assay: Cytotoxicity against human KM12 cells; summary of the method: as §1
COLO 205 = assay: Cytotoxicity against human COLO205 cells
Summary of the method: (§3)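 NCI 60-cell-line panel, five-concentration dose-response. Cytotoxic effect was plotted against log10 drug concentration for each line. GI50 is the molar concentration giving a 50% reduction in net protein increase relative to control cells. LC50 is the concentration lethal to 50% of cells. Both were read from the curves.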

A498 = assay: Cytotoxicity against human A498 cells; summary of the method: as §1
HT-29 = assay: Cytotoxicity against human HT-29 cells; summary of the method: as §3
[1] = Cytotoxicity against human […] cells; summary of the method: as §1
NCI-H23 = assay: Cytotoxicity against human NCI-H23 cells; summary of the method: as §1
TK-10 = assay: Cytotoxicity against human TK10 cells; summary of the method: as §2
LOX IMVI = assay: Cytotoxicity against human LOXIMVI cells; summary of the method: as §1
HCC 2998 = assay: Cytotoxicity against human HCC2998 cells; summary of the method: as §1
UACC-257 = assay: Cytotoxicity against human UACC257 cells; summary of the method: as §2
A549 = assay: Cytotoxicity against human A549 cells; summary of the method: as §1
SK-MEL-2 = assay: Cytotoxicity against human SK-MEL-2 cells; summary of the method: as §1
SNB-75 = assay: Cytotoxicity against human SNB75 cells; summary of the method: as §1
U-251 = assay: Cytotoxicity against human U251 cells; summary of the method: as §2
BT-549 = assay: Cytotoxicity against human BT549 cells; summary of the method: as §1
NCI-H226 = assay: Cytotoxicity against human NCI-H226 cells; summary of the method: as §1
SR = assay: Cytotoxicity against human SR cells; summary of the method: as §1
NCI-H322M = assay: Cytotoxicity against human NCI-H322M cells; summary of the method: as §1
NCI-H522 = assay: Cytotoxicity against human NCI-H522 cells; summary of the method: as §1
PC-3 = assay: Cytotoxicity against human PC3 cells; summary of the method: as §1
RXF 393 = assay: Cytotoxicity against human RXF393 cells; summary of the method: as §1
SNB-19 = assay: Cytotoxicity against human SNB19 cells; summary of the method: as §1
EKVX = assay: Cytotoxicity against human EKVX cells; summary of the method: as §1
[2] = Cytotoxicity against human Hs 578T cells; summary of the method: as §1
HOP-62 = assay: Cytotoxicity against human HOP62 cells; summary of the method: as §1
OVCAR-4 = assay: Cytotoxicity against human OVCAR4 cells; summary of the method: as §1
MDA-MB-468 = assay: Cytotoxicity against human MDA-MB-468 cells; summary of the method: as §1
DU-145 = assay: Cytotoxicity against human DU145 cells; summary of the method: as §1
SK-MEL-5 = assay: Cytotoxicity against human SK-MEL-5 cells; summary of the method: as §1
786-0 = assay: Cytotoxicity against human 786-0 cells; summary of the method: as §1
SN12C = assay: Cytotoxicity against human SN12C cells; summary of the method: as §1
MDA-MB-435 = assay: Cytotoxicity against human MDA-MB-435 cells; summary of the method: as §3
UO-31 = assay: Cytotoxicity against human UO31 cells; summary of the method: as §2
SF-268 = assay: Cytotoxicity against human SF268 cells; summary of the method: as §1
T47D = assay: Cytotoxicity against human T47D cells; summary of the method: as §2
MDA-MB-231 = assay: Cytotoxicity against human MDA-MB-231 cells; summary of the method: as §1
MCF7 = assay: Cytotoxicity against human MCF7 cells; summary of the method: as §1
[3] = read-out: LC50 (the source's name)

CN1C(N)=NC(=O)/C1=C/c1cn(Cc2ccccc2Br)c2ccccc12
GI50 (CCRF-CEM): 2.54 µM
CC50 (CCRF-CEM; [3]): 36.2 µM
GI50 (MOLT-4): 4.57 µM
CC50 (MOLT-4; [3]): > 100 µM
GI50 (NCI-H460): 3.95 µM
CC50 (NCI-H460; [3]): 56.8 µM
GI50 (OVCAR-3): 1.95 µM
CC50 (OVCAR-3; [3]): 7.35 µM
GI50 (Malme-3M): 3.3 µM
CC50 (Malme-3M; [3]): 73.8 µM
GI50 (HL-60): 1.85 µM
LC50 (HL-60): 21 µM
GI50 (SF-539): 1.73 µM
CC50 (SF-539; [3]): 6.94 µM
GI50 (ACHN): 11.8 µM
CC50 (ACHN; [3]): 59 µM
GI50 (OVCAR-8): 10.1 µM
CC50 (OVCAR-8; [3]): > 100 µM
GI50 (SK-OV-3): 11.9 µM
CC50 (SK-OV-3; [3]): 49.9 µM
GI50 (HOP-92): 2.98 µM
CC50 (HOP-92; [3]): 44.5 µM
GI50 (HCT-116): 2.42 µM
CC50 (HCT-116; [3]): 30.9 µM
GI50 (SF-295): 4.96 µM
CC50 (SF-295; [3]): > 100 µM
GI50 (M14): 4.46 µM
LC50 (M14): 47.8 µM
GI50 (K562): 2.45 µM
CC50 (K562; [3]): 77.4 µM
GI50 (HCT-15): 19.8 µM
CC50 (HCT-15; [3]): > 100 µM
GI50 (OVCAR-5): 2.12 µM
CC50 (OVCAR-5; [3]): 29 µM
GI50 (NCI/ADR-RES): > 100 µM
CC50 (NCI/ADR-RES; [3]): > 100 µM
GI50 (SK-MEL-28): 4.14 µM
CC50 (SK-MEL-28; [3]): 38.4 µM
GI50 (CAKI-1): 68.1 µM
CC50 (CAKI-1; [3]): > 100 µM
GI50 (IGROV-1): 20 µM
CC50 (IGROV-1; [3]): > 100 µM
GI50 (SW-620): 3.68 µM
CC50 (SW-620; [3]): 43.3 µM
GI50 (KM12): 5.71 µM
CC50 (KM12; [3]): 50.8 µM
GI50 (COLO 205): 2.21 µM
CC50 (COLO 205; [3]): 12.3 µM
GI50 (A498): 13.9 µM
CC50 (A498; [3]): 53.1 µM
GI50 (HT-29): 2.18 µM
CC50 (HT-29; [3]): 6.94 µM
GI50 [1]: 1.19 µM
LC50 (concentration lethal to 50% of cells) [1]: 65.9 µM
GI50 (NCI-H23): 8.07 µM
LC50 (concentration lethal to 50% of cells) (NCI-H23): 54.8 µM
GI50 (TK-10): 6.84 µM
CC50 (TK-10; [3]): > 100 µM
GI50 (LOX IMVI): 1.97 µM
LC50 (LOX IMVI): 9.37 µM
GI50 (HCC 2998): 6.95 µM
CC50 (HCC 2998; [3]): 47.2 µM
GI50 (UACC-257): 12.9 µM
LC50 (UACC-257): 66.9 µM
GI50 (A549): 28.7 µM
CC50 (A549; [3]): > 100 µM
GI50 (SK-MEL-2): 5.73 µM
CC50 (SK-MEL-2; [3]): > 100 µM
GI50 (SNB-75): 1.58 µM
LC50 (concentration lethal to 50% of cells) (SNB-75): 18.6 µM
GI50 (U-251): 3.01 µM
CC50 (U-251; [3]): 66.2 µM
GI50 (BT-549): 2.05 µM
CC50 (BT-549; [3]): > 100 µM
GI50 (NCI-H226): 1.37 µM
LC50 (NCI-H226): 69.9 µM
GI50 (SR): 1.96 µM
CC50 (SR; [3]): 72.7 µM
GI50 (NCI-H322M): 11 µM
CC50 (NCI-H322M; [3]): > 100 µM
GI50 (NCI-H522): 5.38 µM
LC50 (NCI-H522): > 100 µM
GI50 (PC-3): 10.4 µM
CC50 (PC-3; [3]): 48.1 µM
GI50 (RXF 393): 2.77 µM
CC50 (RXF 393; [3]): 53.7 µM
GI50 (SNB-19): 4.5 µM
CC50 (SNB-19; [3]): 43.8 µM
GI50 (EKVX): 58.1 µM
CC50 (EKVX; [3]): > 100 µM
GI50 [2]: 3.97 µM
LC50 [2]: > 100 µM
GI50 (HOP-62): 8.78 µM
CC50 (HOP-62; [3]): 51.2 µM
GI50 (OVCAR-4): 2.41 µM
CC50 (OVCAR-4; [3]): 25.2 µM
GI50 (MDA-MB-468): 1.69 µM
LC50 (MDA-MB-468): 6.9 µM
GI50 (DU-145): 82.1 µM
CC50 (DU-145; [3]): 68.8 µM
GI50 (SK-MEL-5): 3.38 µM
LC50 (SK-MEL-5): 42.3 µM
GI50 (786-0): 6.15 µM
LC50 (786-0): 46.2 µM
GI50 (SN12C): 6.07 µM
CC50 (SN12C; [3]): 76.3 µM
GI50 (MDA-MB-435): 4.97 µM
CC50 (MDA-MB-435; [3]): 68.6 µM
GI50 (UO-31): 7.95 µM
CC50 (UO-31; [3]): > 100 µM
GI50 (SF-268): 5.38 µM
CC50 (SF-268; [3]): 59.8 µM
GI50 (T47D): 1.68 µM
CC50 (T47D; [3]): 13.1 µM
GI50 (MDA-MB-231): 4.07 µM
LC50 (MDA-MB-231): 46.7 µM
GI50 (MCF7): 2.25 µM
CC50 (MCF7; [3]): 48.1 µM
